Compound activity as filed in PubChem BioAssay.
Sampled rows, rich in hits. Any-hit rate of the full collection: about 2.9%.
CaV13 FRET inh – Disruptors of the CACNA1D IQ motif to Ca2+-dependent inactivation inhibitor domain association, primary screening, Förster resonance energy transfer in intact living …; HEK cells, CFP/YFP FRET ICDI-IQ, plate reader, 10 min; percent FRET-ratio fall versus neutral wells; inhibition, % at 12.3 µM; 340,000 tested, 0.098% active; AID 743397;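 active = mean replicate inhibition of at least 30% and at least 1% of replicates passing that level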;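 also: 0% = median of the neutral control wells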
ADAM17 inh – inhibits human ADAM17; P78536; recombinant ADAM17, EDANS/DABCYL FRET peptide cleavage; inhibition, % at 6.95 µM; 370,000 tested, 0.83% active; AID 720648;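 active = inhibition above the mean of compounds lying between control limits plus 3 SD, set per campaign, cut at about 8.5% in these data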;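 also: 0% = DMSO-only wells as the low control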
CendR NRP1 mod – modulators of CendR peptide binding to human neuropilin-1. 360,000 tested, 0.85% active. AID 602438. inhibition, % at 25 µM. FAM-RPARPAR peptide binding to NRP-1, fluorescence polarization;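 active = inhibition or corrected inhibition above about 18%, plus a signal ratio from 0.5 to 1.5, limit read from the data, passing the limit was not always enough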
FAS-TE inh – inhibitors of human fatty acid synthase thioesterase domain; P49327; recombinant FAS-TE, OMFH fluorogenic substrate, fluorescence endpoint; 360,000 tested, 0.67% active; inhibition, % at 15 µM;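 active = compounds whose normalised, plate-corrected inhibition of enzyme fluorescence in the single-dose primary screen is 50% or more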;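 also: 0% = DMSO with enzyme and 100% = substrate without enzyme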
Arr AP2 block – human beta-arrestin and AP2 interaction inhibition. FITC-arrestin peptide / GST-AP2 beads, flow cytometry; AP2 beta2 appendage carries R879A mutation. 340,000 tested, 0.31% active. inhibition, % at 10 µM;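 active = inhibition above a set limit, near 3 SD of compounds lacking own fluorescence, cut at about 54% in these data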;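 also: plate controls were DMSO wells for no effect and 5 µM unlabelled arrestin peptide for full effect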
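Test system: GST-tagged AP2 beta2-adaptin appendage (R879A) on 4 µm glutathione beads; also added: fluorescein-tagged arrestin peptide at 50 nM final; timing: 12 min plus 1 h, RT; signal: flow cytometry, FL1 (488/535 nm); read-out: percent drop in bead-associated FITC signal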
ADAM10 inh – ADAM10 inhibition, QFRET primary screen | AID 720582 | 370,000 tested, 0.62% active | O14672 | inhibition, % at 7 µM | recombinant ADAM10, EDANS/DABCYL FRET peptide cleavage, 3 h;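 active = inhibition above a per-campaign cutoff equal to the mean of compounds falling between control-based bounds plus 3 SD, cut at about 20% in these data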;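 also: 0% = DMSO wells while the 100% control is not disclosed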
FAS-TE conf – FAS thioesterase (human) inhibition, confirmation | 2,300 tested, 45% active | shares compounds with FAS-TE inh | recombinant FAS-TE, OMFH fluorogenic substrate, fluorescence | inhibition, % at 15 µM | AID 624325;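 active = compounds inhibiting the enzyme by at least 50% at 15 µM in any one of the replicates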;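 also: 0% = enzyme with DMSO only and 100% = wells lacking enzyme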
Numbers without * were called inactive; i = inactive; . = no result given.

SMILES	CaV13 FRET inh	ADAM17 inh	CendR NRP1 mod	FAS-TE inh	Arr AP2 block	ADAM10 inh	FAS-TE conf
CC(C)OCCCn1c(=NC(=O)c2ccncc2)c(C#N)cc2c(=O)n3ccccc3nc21	-9.4	-15.0	-5.0	-5.6	12.3	-67.7	.
O=C(NCCCc1ccccc1)c1cccc([N+](=O)[O-])c1	-14.1	-2.6	8.1	67.1*	2.6	-5.8	50.8*
COc1cc(-c2nc(C(=O)NC3CCCCC3)cc3c2[nH]c2ccccc23)cc(OC)c1OC	.	-28.9	-5.3	83.5*	3.2	-101.8	9.8
COc1ccc(S(=O)(=O)N2CCCC(C(=O)N3CCOCC3)C2)cc1Cl (centres undefined)	-5.4	-2.3	0.7	-5.0	3.1	4.6	.
COCCN(CCOC)Cc1cc(=O)oc2cc(OC)ccc12	-8.5	-81.9	6.1	-9.9	.	-298.4	.
COc1ccc2cc3cc(C(=O)N4CC(C)CC(C)C4)oc3nc2c1 (centres undefined)	.	.	-3.7	69.0*	4.3	.	75.4*
O=S(=O)(NCc1ccncc1)c1ccc(F)c(F)c1	-6.2	-1.1	1.3	-4.5	.	3.0	.
COc1ccc(CCC(=O)N2CCN(S(=O)(=O)c3ccc(C)cc3)CC2)cc1	-2.2	-2.8	18.1	6.8	-4.5	-9.2	.
CC(=O)N(c1nc2ccccc2s1)N1C(=O)c2ccccc2C1=O	-3.3	-6.0	.	.	.	-5.9	.
COc1ccc(C(=O)NCC(=O)OCc2ccc([N+](=O)[O-])cc2)cc1	-2.6	1.2	0.9	51.8*	-5.7	5.7	26.9
CC(C)(C)NC(=O)/C(=C\C=C\c1ccccc1)NC(=O)c1ccc([N+](=O)[O-])cc1	-5.1	0.3	5.4	77.7*	5.5	6.4	89.4*
CC(=O)Nc1ccc(CN2C(=O)C(C)(C)ON=C2c2ccc(NC(C)=O)cc2)cc1	12.0	-2.5	1.7	-4.9	.	-12.4	.
CCOC(=O)CCC(NC(=O)CCC(=O)NC(CCC(=O)OCC)C(=O)OCC)C(=O)OCC (centres undefined)	-4.1	-3.0	7.2	-14.5	27.5	-7.7	.
O=C(NNS(=O)(=O)c1ccccc1)c1cnn(-c2ccccc2)c1-n1cccc1	-7.1	0.4	6.8	-4.3	5.1	-2.8	.
O=C(CN1CCN(c2ncc(C(F)(F)F)cc2Cl)CC1)NCCNc1ncc(C(F)(F)F)cc1Cl	.	-5.8	16.5	62.3*	2.7	-3.8	27.9
COc1ccc(C(=O)Nn2cnnc2)cc1	-2.5	-3.8	10.4	-9.4	-2.4	3.2	.
Cc1nn(Cc2ccc(F)cc2)c2sc(C(=O)Nc3ccc(N4CCOCC4)cc3N3CCOCC3)cc12	-5.3	-0.9	-5.1	51.8*	-3.4	-0.2	26.4
Cc1ccc(S(=O)(=O)c2cn(Cc3ccc(F)cc3)c3cc4c(cc3c2=O)OCO4)cc1	-2.3	-9.7	0.7	58.4*	-3.8	-29.1	20.0
CCS(=O)(=O)c1ccc(-c2csc(-c3ccccc3)n2)c(Cl)c1Cl	.	-3.8	-1.3	83.5*	9.1	-3.7	70.6*
COc1cc2ncc(S(=O)(=O)c3ccccc3)c(N3CCCC(C)C3)c2cc1OC (centres undefined)	-3.3	2.1	5.3	78.5*	-0.9	3.5	70.8*
COc1cc(/C=C(\C#N)c2nc3ccccc3s2)cc([N+](=O)[O-])c1O	-5.9	-2.3	-119.4	50.6*	-0.7	3.9	46.4*
CC(C)(C)c1nc2scc(-c3cccs3)c2c(=O)o1	-0.7	-4.2	-2.8	58.3*	-6.2	-6.1	55.7*
C[C@@]12C(=O)Nc3cc(Cl)ccc3C(=O)N1[C@H]1c3ccccc3OC[C@@H]1[C@@H]2c1ccccc1	.	.	-1.1	86.8*	-6.6	.	37.4
Cc1ccc(Cn2cc(CN3CC(N4CCN(C5CCN(C)CC5)CC4)CS3(=O)=O)nn2)cc1 (centres undefined)	-5.9	0.6	-3.5	-10.6	.	-10.1	.
O=C(CN1CCN(c2ccccc2)CC1)Nc1ccccc1Cl	4.6	-1.4	-5.0	20.5	-1.8	5.5	.
SMILES	CaV13 FRET inh	ADAM17 inh	CendR NRP1 mod	FAS-TE inh	Arr AP2 block	ADAM10 inh	FAS-TE conf
C/C(=N\NC(=S)NC1CCCCC1)c1ccc(OC(F)F)cc1OC(F)F	-16.7	-4.3	-16.6	57.0*	-32.1	6.5	44.7
C[C@@]12C(=O)Nc3cc(Cl)ccc3C(=O)N1[C@H]1c3cc(Br)ccc3OC[C@@H]1[C@@H]2c1ccccc1	-5.5	-2.9	3.7	80.2*	-2.4	-0.7	8.0
C[C@]12Cc3ccccc3C1CC1=N[C@@H](c3ccc(C(F)(F)F)cc3)O[C@@]13C[C@@H]2C(=O)N3Cc1ccncc1 (some centres undefined)	-3.9	-6.7	.	.	.	-27.3	.
C=CC[C@H](CC(=O)N(CCO)Cc1ccccc1)C(=O)NC[C@H](OC(=O)[C@@H](CC=C)Cc1ccc(F)cc1)c1ccccc1	-10.5	-2.8	6.9	17.7	-1.8	-0.5	.
COc1ccc(CN2C[C@@]3(O)CC[C@@H](O)[C@@H](OC)[C@@H]3[C@@]2(C)[C@H](O)CC=C(C)C)cc1	-4.2	-1.6	.	.	.	-0.7	.
C=CCc1cccc(/C=N/c2ncn[nH]2)c1O	-5.5	-2.8	10.0	-9.9	-7.2	-4.1	.
O=[N+]([O-])c1ccc(N2CCN(S(=O)(=O)c3ccc4ccccc4c3)CC2)cc1NCC1CCCO1 (centres undefined)	10.0	1.9	4.9	51.0*	-4.7	2.8	1.6
COC(=O)c1cc(C(=O)Nc2nnc(CC(C)C)s2)cc([N+](=O)[O-])c1	-6.9	1.5	4.5	50.6*	-1.4	0.2	30.4
Cc1ccccc1-c1nc2sc(C)c(C)c2c(=O)o1	-4.8	-3.1	-8.3	52.6*	-5.8	4.7	38.8
CCn1cc(C(=O)NCc2ccccc2F)c(=O)c2ccc(C)nc21	.	.	-5.2	-6.3	13.2	.	.
CCCC(=O)N(C1CC(C)C(C#N)(C#N)C1(C#N)C#N)N(C)C (centres undefined)	-4.1	-3.7	3.7	62.0*	-1.8	-3.9	68.4*
CCc1nc2c(OCCOc3ccc(F)cc3)cccn2c1N(C=O)Cc1ccc(OC)cc1	-10.3	-1.6	-12.1	15.7	.	-9.3	.
Cc1cc(-c2ccccc2)[nH]c(=O)c1C#N	-11.8	-30.0	2.6	0.6	4.7	-86.5	.
O=C(NCc1ccc2c(c1)OCO2)c1ccc2c(c1)N(Cc1c(F)cccc1Cl)C(=O)CS2	-3.3	1.4	-4.2	54.3*	-10.4	3.4	32.8*
